Reference: ChEMBL document CHEMBL6177921, “Enhancing the antimycobacterial efficacy of pyridine-4-carbohydrazide: linkage to additional antimicrobial agents via oxocarboxylic acids” (RSC Med Chem, 2025)
In brackets after ≈: the same amount, converted by molar mass.

Key:
Assay type in all cases: functional
[1] = tested on: Mycobacterium avium; assay: Antimycobacterial activity against INH/RIF/rifabutin/OFX/EMB resistant Mycobacterium avium CNCTC 330/88 assessed as bacterial growth inhibition incubated for 21 days by two-fold serial dilution method; conditions: CNCTC 330/88, 504 h, time 21 day
Outline: (§1)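 M. avium CNCTC 330/88 (stock suspension dilution 10−5) grown in Šula's semisynthetic liquid medium; two-fold serial dilutions 1000 to 1 μM from DMSO stocks (final DMSO 1.0% v/v); final load 1.5 × 10^5 CFU mL−1; MIC read visually as lowest concentration giving complete growth inhibition after 14 and 21 days.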

[2] = tested on: Mycobacterium tuberculosis; assay: Antimycobacterial activity against multidrug sensitive Mycobacterium tuberculosis H37Rv CNCTC 331/88 assessed as bacterial growth inhibition incubated for 14 days by two-fold serial dilution method; conditions: H37Rv CNCTC 331/88, 336 h, time 14 day
[3] = tested on: Mycobacterium tuberculosis; assay: Antimycobacterial activity against Mycobacterium tuberculosis H37Rv CNCTC 331/88 assessed as bacterial growth inhibition incubated for 21 days by two fold serial dilution method; conditions: H37Rv CNCTC 331/88, 504 h, time 21 day
[4] = tested on: Mycobacterium kansasii; assay: Antimycobacterial activity against multi-drug resistant Mycobacterium kansasii clinical isolate CNCTC 6509/96 assessed as bacterial growth inhibition incubated for 21 days by two-fold serial dilution method; conditions: CNCTC 6509/96, 504 h, time 21 day
Outline: (§2)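 M. kansasii clinical isolate 6509/96 (stock dilution 10−4) in Šula's semisynthetic liquid medium; two-fold serial dilutions 1000 to 1 μM, DMSO final 1.0% v/v; final load 1.5 × 10^5 CFU mL−1; MIC read visually as complete growth inhibition at 7, 14 and 21 days.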

[5] = tested on: Mycobacterium kansasii; assay: Antimycobacterial activity against multi-drug resistant Mycobacterium kansasii CNCTC 6509/96 clinical isolate assessed as bacterial growth inhibition incubated for 14 days by two-fold serial dilution method; conditions: CNCTC 6509/96, 336 h, time 14 day; outline: as §2
[6] = tested on: Mycobacterium kansasii; assay: Antimycobacterial activity against INH/RIF/rifabutin/OFX/EMB Mycobacterium kansasii CNCTC 6509/96 clinical isolate assessed as bacterial growth inhibition incubated for 7 days by two-fold serial dilution method; conditions: CNCTC 6509/96, 168 h, time 7 day
Outline: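 Šula's liquid semisynthetic medium; M. kansasii clinical isolate 6509/96 used at stock dilution 10−4, final ~1.5 × 10^5 CFU mL−1. Two-fold dilutions ran 1000–1 μM with final DMSO 1.0% (v/v). MIC was read visually as complete growth inhibition after 7, 14 and 21 days.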

[7] = tested on: Mycobacterium avium; assay: Antimycobacterial activity against INH/RIF/rifabutin/OFX/EMB resistant Mycobacterium avium CNCTC 330/88 assessed as bacterial growth inhibition incubated for 14 days by two-fold serial dilution method; conditions: CNCTC 330/88, 336 h, time 14 day; outline: as §1
[8] = tested on: Candida albicans; assay: Antifungal activity against Candida albicans ATCC 24443 measured after 24 to 48 hrs by microdilution broth method; conditions: time 24-48 hrs
Outline: (§3)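 Yeast broth microdilution per EUCAST, slightly modified. Medium was RPMI-1640 with 2% glucose, MOPS-buffered to pH 7.0. Compounds were tested at 0.98–500 μM with final DMSO ≤1.0% (v/v). Inoculum came from 18–24 h cultures, final ~1–5 × 10^5 CFU mL−1. Plates were incubated statically, dark and humidified, at 35 ± 2 °C. MIC was read visually at 24 and 48 h (no visible growth).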

[9] = tested on: Candida tropicalis; assay: Antifungal activity against Candida tropicalis CCM 8264 measured after 24 to 48 hrs by microdilution broth method; conditions: time 24-48 hrs; outline: as §3
[10] = tested on: Candida albicans; assay: Antifungal activity against Candida albicans CCM 8320 measured after 24 to 48 hrs by microdilution broth method; conditions: time 24-48 hrs; outline: as §3
[11] = tested on: Lichtheimia corymbifera; assay: Antifungal activity against Lichtheimia corymbifera CCM 8077 measured after 24 to 48 hrs by microdilution broth method; conditions: time 24-48 hrs
Outline: (§4)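 Filamentous fungi tested by broth microdilution per EUCAST with minor changes. Compounds were tested at 0.98–500 μM with final DMSO ≤1.0% (v/v). Plates were incubated statically, dark and humidified, at 35 ± 2 °C for 24 and 48 h. MIC was the lowest concentration showing no visible growth.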

[12] = tested on: Pichia kudriavzevii; assay: Antifungal activity against Candida krusei ATCC 6258 measured after 24 to 48 hrs by microdilution broth method; conditions: time 24-48 hrs; outline: as §3
[13] = tested on: Pichia kudriavzevii; assay: Antifungal activity against Candida krusei CCM 8271 measured after 24 to 48 hrs by microdilution broth method; conditions: time 24-48 hrs; outline: as §3
[14] = tested on: Candida tropicalis; assay: Antifungal activity against Candida tropicalis ATCC 750 measured after 24 to 48 hrs by microdilution broth method; conditions: time 24-48 hrs; outline: as §3
[15] = tested on: Trichophyton interdigitale; assay: Antifungal activity against Trichophyton interdigitale ATCC 9533 measured after 24 to 48 hrs by microdilution broth method; conditions: time 24-48 hrs
[16] = tested on: Trichophyton interdigitale; assay: Antifungal activity against Trichophyton interdigitale CCM 8377 measured after 24 to 48 hrs by microdilution broth method; conditions: time 24-48 hrs
[17] = tested on: Candida parapsilosis; assay: Antifungal activity against Candida parapsilosis ATCC 22019 measured after 24 to 48 hrs by microdilution broth method; conditions: Lodderomyces parapsilosis, time 24-48 hrs; outline: as §3
[18] = tested on: Aspergillus flavus; assay: Antifungal activity against Aspergillus flavus CCM 8363 measured after 24 to 48 hrs by microdilution broth method; conditions: time 24-48 hrs; outline: as §4
[19] = tested on: Candida parapsilosis; assay: Antifungal activity against Candida parapsilosis CCM 8260 measured after 24 to 48 hrs by microdilution broth method; conditions: Lodderomyces parapsilosis, time 24-48 hrs; outline: as §3
[20] = tested on: Aspergillus fumigatus; assay: Antifungal activity against Aspergillus fumigatus ATCC 204305 measured after 24 to 48 hrs by microdilution broth method; conditions: time 24-48 hrs; outline: as §4

Nc1ccc(S(=O)(=O)Nc2ccc(Oc3ccccc3)cc2)cc1
MIC [1]: 1000 µM (≈ 340 µg/mL)
MIC [2]: 500 µM (≈ 170 µg/mL)
MIC [3]: 500 µM (≈ 170 µg/mL)
MIC [4]: 500 µM (≈ 170 µg/mL)
MIC [5]: 500 µM (≈ 170 µg/mL)
MIC [6]: 250 µM (≈ 85.1 µg/mL)
MIC [7]: 1000 µM (≈ 340 µg/mL)

C/C(=N\NC(=O)c1ccncc1)C(=O)Nc1ccccc1Oc1ccccc1
MIC [8]: > 500 µM
MIC [9]: > 500 µM
MIC [10]: > 500 µM
MIC [1]: ≥ 1000 µM
MIC [11]: > 500 µM
MIC [12]: > 500 µM
MIC [13]: > 500 µM
MIC [2]: 0.25 µM (≈ 0.0936 µg/mL)
MIC [3]: 0.5 µM (≈ 0.187 µg/mL)
MIC [14]: > 500 µM
MIC [4]: 16 µM (≈ 5.99 µg/mL)
MIC [15]: > 500 µM
MIC [5]: 8 µM (≈ 3 µg/mL)
MIC [16]: > 500 µM
MIC [17]: > 500 µM
MIC [18]: > 500 µM
MIC [6]: 4 µM (≈ 1.5 µg/mL)
MIC [7]: ≥ 1000 µM
MIC [19]: > 500 µM
MIC [20]: > 500 µM

C/C(=N\NC(=O)c1ccncc1)C(=O)O [PYRUVIC ACID ISONIAZID]
MIC [1]: > 1000 µM
MIC [2]: 1 µM (≈ 0.207 µg/mL)
MIC [3]: 1 µM (≈ 0.207 µg/mL)
MIC [4]: 16 µM (≈ 3.32 µg/mL)
MIC [5]: 16 µM (≈ 3.32 µg/mL)
MIC [6]: 8 µM (≈ 1.66 µg/mL)
MIC [7]: 500 µM (≈ 104 µg/mL)

COc1cnc(NS(=O)(=O)c2ccc(NC(=O)/C(C)=N/NC(=O)c3ccncc3)cc2)nc1
MIC [8]: > 500 µM
MIC [9]: > 500 µM
MIC [10]: > 500 µM
MIC [1]: ≥ 1000 µM
MIC [11]: > 500 µM
MIC [12]: > 500 µM
MIC [13]: > 500 µM
MIC [2]: 2 µM (≈ 0.939 µg/mL)
MIC [3]: 2 µM (≈ 0.939 µg/mL)
MIC [14]: > 500 µM
MIC [4]: 32 µM (≈ 15 µg/mL)
MIC [15]: > 500 µM
MIC [5]: 32 µM (≈ 15 µg/mL)
MIC [16]: > 500 µM
MIC [17]: > 500 µM
MIC [18]: > 500 µM
MIC [6]: 32 µM (≈ 15 µg/mL)
MIC [7]: ≥ 1000 µM
MIC [19]: > 500 µM
MIC [20]: > 500 µM

C/C(=N\NC(=O)c1ccncc1)C(=O)Nc1ccc(S(=O)(=O)Nc2ncccn2)cc1
MIC [8]: > 500 µM
MIC [9]: > 500 µM
MIC [10]: > 500 µM
MIC [1]: ≥ 1000 µM
MIC [11]: > 500 µM
MIC [12]: > 500 µM
MIC [13]: > 500 µM
MIC [2]: 2 µM (≈ 0.879 µg/mL)
MIC [3]: 2 µM (≈ 0.879 µg/mL)
MIC [14]: > 500 µM
MIC [4]: 64 µM (≈ 28.1 µg/mL)
MIC [15]: > 500 µM
MIC [5]: 64 µM (≈ 28.1 µg/mL)
MIC [16]: > 500 µM
MIC [17]: > 500 µM
MIC [18]: > 500 µM
MIC [6]: 32 µM (≈ 14.1 µg/mL)
MIC [7]: 1000 µM (≈ 439 µg/mL)
MIC [19]: > 500 µM
MIC [20]: > 500 µM
